The list is not random: actives were taken first. Their share in the collection is about 0.83%.
V1R ag counter: counter-screen for oxytocin receptor agonists: human V1a receptor agonists; P37288; CHO-V1R cells, Fluo-8 calcium fluorescence, agonist mode; 0% DMSO, 100% 3 nM vasopressin; activation, % at 3 µM; actives 0.25% (n = 320,000); AID 2797;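 active = activation above the mean activation of all tested compounds plus 3 SD, per screening run, cut at about 20% in these data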;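 also: signal is peak over basal fluorescence ratio across a 100 second FLIPR read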
Target sequence (P37288 whole entry, looked up): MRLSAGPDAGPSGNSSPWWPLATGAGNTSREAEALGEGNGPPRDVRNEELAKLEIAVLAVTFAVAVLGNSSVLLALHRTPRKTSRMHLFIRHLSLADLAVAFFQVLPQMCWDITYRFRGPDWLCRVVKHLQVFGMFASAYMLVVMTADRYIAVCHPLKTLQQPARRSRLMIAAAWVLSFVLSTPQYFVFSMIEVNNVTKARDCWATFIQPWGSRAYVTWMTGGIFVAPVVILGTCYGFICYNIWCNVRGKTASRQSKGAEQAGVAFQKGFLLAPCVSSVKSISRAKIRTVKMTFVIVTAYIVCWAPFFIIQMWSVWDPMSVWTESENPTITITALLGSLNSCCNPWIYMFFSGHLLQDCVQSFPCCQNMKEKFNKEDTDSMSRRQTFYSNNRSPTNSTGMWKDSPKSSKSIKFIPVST
TRPN1 ag: zebrafish TRPN1 (NompC) channel agonism; HEK293 zebrafish TRPN1-YFP, Fluo-8 calcium fluorescence; 100% = response to 87 µM carbachol; activation, % at 3 µM; actives 0.18% (n = 220,000);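 active = activation above its plate's cutoff, the mean activation of test wells on that plate plus 3 SD, cut at about 19% in these data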;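 also: 0% = DMSO alone and 100% = 87 µM carbachol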
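Control set: carbachol 87 µM as high control, DMSO as low control; system: HEK293 stable line with zebrafish TRPN1-YFP; read-out: % activation versus carbachol response; detection: intracellular calcium fluorescence with Fluo-8; doses: single test compound dose, 3 µM nominal, 0.3% DMSO; schedule: dye 1 h 37 °C plus 30 min RT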
OXTR ag: agonists of human oxytocin receptor | P30559 | CHO-OTR cells, Fluo-8 calcium fluorescence; normalized: DMSO 0%, oxytocin 100% | activation, % at 3 µM | actives 0.32% (n = 320,000) | AID 2435;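 active = activation above the mean of all tested compounds plus 3 SD, cutoff set per screening run, cut at about 20% in these data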;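 also: peak over basal fluorescence ratio from a 100 s FLIPR kinetic read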
OXTR potentiate: human OXTR potentiation | P30559 | CHO-OTR cells, Fluo-8 calcium fluorescence, potentiator mode; 0% = oxytocin EC15, 100% = EC100 | activation, % at 3 µM | actives 0.061% (n = 320,000);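 active = activation above that plate's cutoff, the mean activation of tested compounds plus 3 SD, cut at about 6.6% in these data, passing the limit was not always enough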;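 also: 100% uses oxytocin at 75 nM as the full agonist control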
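System: human OTR in CHO cells / Also added: sub-maximal oxytocin, roughly EC15 / Control set: EC15 oxytocin low, 75 nM oxytocin high / Schedule: 6 min compound pre-incubation at room temperature, 100 s kinetic read / Compound: single-point 3.0 µM / Replication: singlicate / Technique: Fluo-8 calcium dye fluorescence / Read-out basis: % activation of max/min ratio relative to oxytocin controls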
CRFR2-BP ag: agonists of human CRF-binding protein/CRF-R2 receptor complex | HEK293 CRF-R2/CRF-BP, calcium dye fluorescence (FLIPR); percent of saturating CRF peptide response | activation, % at 13.2 µM | actives 0.46% (n = 350,000) | AID 588473;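 active = activation of at least 50%, plus an integration ratio under a set limit after plate pattern correction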;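 also: plate controls were neutral control wells without compound for no effect and CRF at EC100 for full effect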
TRPML3 agonist: human mucolipin-3 channel agonism | Q8TDD5 | HEK293 TRPML3-YFP, Fluo-8 calcium fluorescence; 100% = the carbachol control signal | activation, % at 3 µM | actives 0.29% (n = 220,000);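 active = activation above its plate's cutoff, the mean activation of the plate's test wells plus 3 SD, cut at about 12% in these data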;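 also: 0% = DMSO only wells and 100% = carbachol wells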
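Material: HEK293 cells stably carrying human TRPML3-YFP; compound dosing: single dose, 3 µM final nominal compound, 0.3% DMSO final; incubation: 1-h 37 °C dye load, 5-s basal, 120-s post-compound reads; technique: Fluo-8 intracellular calcium fluorescence, excitation 470-495 nm, emission 515-575 nm; read-out basis: percent activation from peak-to-basal fluorescence ratio, scaled between DMSO and carbachol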
TRPN1 counter: zebrafish TRPN1 agonism as TRPML3 agonist counter-screen; shares compounds with TRPML3 agonist; HEK293 zebrafish TRPN1-YFP, Fluo-8 calcium fluorescence; scaled: carbachol wells 100%, DMSO wells 0%; activation, % at 3 µM; actives 10% (n = 310); AID 1525;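 active = mean activation over replicates above a set limit taken from the earlier TRPN1 channel primary screen, cut at about 19% in these data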;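 also: 100% = carbachol and 0% = 0.3% DMSO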
TRPML3 confirm: human TRPML3 agonism, confirmation; actives 80% (n = 310); shares compounds with TRPML3 agonist; HEK293 TRPML3-YFP, Fluo-8 calcium fluorescence; 100% set by carbachol, 0% by DMSO; activation, % at 3 µM;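 active = activation above a set limit derived from the earlier primary screen, cut at about 12% in these data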
Active calls of the source: *; · = not tested or not shown.

SMILES | V1R ag counter | TRPN1 ag | OXTR ag | OXTR potentiate | CRFR2-BP ag | TRPML3 agonist | TRPN1 counter | TRPML3 confirm
Cc1ccc(S(=O)(=O)N2CCN(C)CC2)c(C)c1N(C)S(=O)(=O)c1ccc(Cl)cc1 | 4 | 1 | 10 | -14 | -4 | 77* | 5 | 58*
O=S(=O)(c1ccccc1)C1(S(=O)(=O)c2ccccc2)CCCC1 | 3 | 2 | 3 | -7 | 0 | 18* | 1 | 29*
Cc1ccc(S(=O)(=O)N2CCN(CCOc3c(Cl)cccc3Cl)CC2)cc1C | 1 | · | 0 | -8 | 13 | · | · | ·
O=S(=O)(NCCNc1ncc(C(F)(F)F)cc1Cl)C(F)(F)F | 10 | 15 | 11 | -10 | 39 | 14* | 21* | 9
Nc1ncnc2c1ncn2[C@@H]1O[C@H](COP(=O)(O)O)[C@@H](O)[C@H]1O | 2 | · | 1 | -1 | -1 | · | · | ·
CCCC[C@@H]1C=C(C(=O)O)[C@H](c2ccc(C#N)cc2)N1S(=O)(=O)c1ccc(C)cc1 | 0 | · | 1 | -8 | 1 | · | · | ·
CC1(c2ccc([N+](=O)[O-])cc2)NC(=O)N(CC(=O)c2ccc3c(c2)OCO3)C1=O (configuration not stated) | 23* | · | 34* | -20 | 60* | · | · | ·
COc1ccc(N(C)S(=O)(=O)c2ccc(C)cc2)c([N+](=O)[O-])c1 | 0 | -2 | -1 | -4 | 0 | 35* | -1 | 42*
O=C1C(Cl)=C(Nc2ccccc2O)C(=O)N1c1ccccc1 | 2 | -1 | 2 | -11 | 3 | -1 | · | ·
C[C@H](CO)N1C[C@H](C)[C@@H](CN(C)C(=O)NC2CCCCC2)Oc2c(NS(=O)(=O)c3ccc(F)cc3)cccc2C1=O | 1 | · | 2 | 6 | 0 | · | · | ·
N#C/C(=C\c1ccccc1[N+](=O)[O-])C(=O)NCc1ccccc1 | 2 | 2 | 4 | -6 | 23 | 3 | · | ·
CCCOc1cc(N(CC)CC)ccc1/C=C(/C#N)c1nc2ccc(C)cc2[nH]1 | 27* | 18 | 33* | -14 | 107* | 13* | 24* | 13*
CC(c1ccccc1)N(NC(=O)C(O)(c1ccccc1)c1ccccc1)C(=O)c1ccccc1 (configuration not stated) | 0 | -1 | -2 | -5 | 0 | 13* | -1 | 65*
CN(C)C=NC(=O)c1[nH]c2ccc(Cl)cc2c1-c1ccccc1 | 2 | · | 2 | -19 | 9 | · | · | ·
Cc1cc(NC(=O)COC(=O)C(Cc2ccccc2)NC(=O)c2ccco2)no1 (configuration not stated) | 0 | 5 | -1 | -10 | 153* | 18* | 22* | 24*
COc1ccc(OC)c(N(CC(=O)N2CCCCC2)S(=O)(=O)c2ccc(OC)c(OC)c2)c1 | 0 | 0 | -1 | -9 | 3 | 88* | 2 | 105*
CC(C)[C@H](NS(=O)(=O)c1ccc2c(c1)OCCO2)C(=O)OCC(=O)Nc1cccc(Cl)c1Cl | 5 | 0 | 0 | -10 | 2 | 20* | 1 | 33*
COc1cc(/C=C(/C#N)c2nc3ccccc3[nH]2)ccc1OC(=O)c1ccco1 | 3 | 2 | 2 | -16 | 4 | 0 | · | ·
CN(CC(=O)O/N=C(\N)c1cccc([N+](=O)[O-])c1)S(=O)(=O)c1ccccc1 | 4 | 0 | 2 | -5 | 2 | 96* | 2 | 36*
Cc1cccc2c(C(=O)O)c3cccc(C)c3nc12 | 1 | · | 1 | 4 | 0 | · | · | ·
CN(CCCC(=O)O)c1ccc(N=Nc2ccc([N+](=O)[O-])cc2)cc1 | 0 | · | -1 | 0 | -2 | · | · | ·
Cc1ccc(S(=O)(=O)n2nccc2-c2c(-c3ccc(Cl)cc3)noc2C)cc1 | 2 | 1 | -1 | -7 | 6 | 82* | 0 | 106*
O=C(C1Cc2ccccc2CN1S(=O)(=O)c1ccc(F)cc1)N1CCCCC1 (configuration not stated) | 0 | 1 | -2 | 4 | 31 | 64* | 4 | 127*
